Results on eleven compounds are retold here after ChEMBL document CHEMBL1134486, “Synthesis and biological evaluation of purine-containing butenolides” (J Med Chem, 2001).

Assay [1] concerns L1210. The assay is described as follows: Anticancer activity carried out in vitro against murine leukemia L1210. The class given is functional, cell-based. The note with it: Mus musculus. In short, it runs like this: (§1)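 Cells grown in DMEM with 10% FBS, 2.0 mM glutamine, penicillin/streptomycin, 5% CO2, 37 °C; exponential-phase cells (200 cells/mL) given compounds at various concentrations, counted at 24, 48, 72 h; IC50 for 50% proliferation inhibition at 72 h from dose-response curves of two independent experiments.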

The target of assay [2] is T1, Adenosine deaminase (Bos taurus, UniProt P56658).
T1 sequence (P56658 whole entry): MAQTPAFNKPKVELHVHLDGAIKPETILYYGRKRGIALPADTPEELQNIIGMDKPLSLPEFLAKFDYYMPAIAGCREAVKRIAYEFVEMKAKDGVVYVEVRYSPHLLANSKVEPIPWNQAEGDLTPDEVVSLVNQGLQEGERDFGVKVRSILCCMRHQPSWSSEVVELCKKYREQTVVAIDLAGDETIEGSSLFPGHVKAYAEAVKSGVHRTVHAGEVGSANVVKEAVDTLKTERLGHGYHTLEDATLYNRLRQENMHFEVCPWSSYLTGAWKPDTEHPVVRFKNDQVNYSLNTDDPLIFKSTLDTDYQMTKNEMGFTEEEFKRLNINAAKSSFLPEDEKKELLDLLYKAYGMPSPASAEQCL
The assay is described as follows: Rate of deamination in the presence of calf mucosal adenosine deaminase (ADA). Summed up: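 Deamination rates followed with calf mucosal ADA (EC 3.5.4.4) in buffer solutions; Km and Vmax relative to adenosine as substrate; inhibition (Ki) assessed with adenosine as substrate.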

In assay [3] the test system is HeLa. The assay is described as follows: Concentration required to cause microscopically visible change or disruption in about 50% of cell sheet of HeLa cells. The class given is functional, cell-based, Homo sapiens. Summed up: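 HeLa cells exposed to compounds at different concentrations; toxicity scored as morphological change, value is concentration causing microscopically visible change or disruption in about 50% of the cell sheet; mean of duplicate determinations.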

Assay [4] can be described thus: Anticancer activity carried out in vitro against human T-lymphocyte Molt4/C8. The class given is functional, cell-based. The settings on record: MOLT-4. In short, it runs like this:
as §1

The test system of assay [5] is MCF7. The assay is described as follows: Anticancer activity carried out in vitro against breast carcinoma MCF-7. The class given is functional, cell-based. The note with it: Homo sapiens. In short, it runs like this: as §1
Assay [6] concerns HeLa. The assay is described as follows: Ability to inhibit cytopathogenicity of herpes simplex type 1 virus (KOS) in HeLa cell culture. The class given is functional, cell-based. The settings on record: Homo sapiens. Summed up:
(§2)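 Inhibition of virus-induced cytopathogenicity measured in HeLa cell culture; IC50 derived by linear regression, mean of duplicate determinations.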

A short description of assay [7]: Anticancer activity carried out in vitro against human T-lymphocyte CEM/0. The class given is functional. The settings on record: CCRF-CEM. In short, it runs like this:
as §1

In assay [8] the test system is HeLa. The assay is described as follows: Ability to inhibit cytopathogenicity of thymidine kinase-deficient (TK-) strain of Varicella zoster virus (YS/R) in HeLa cell culture. The class given is functional, cell-based. The note with it: Homo sapiens. Summed up: as §2
Assay [9] relates to P388. The assay is described as follows: Anticancer activity carried out in vitro against murine leukemia P388. The class given is functional, cell-based. The note with it: Mus musculus. In short, it runs like this: as §1
Assay [10] deals with HeLa. The assay is described as follows: Ability to inhibit cytopathogenicity of thymidine kinase-positive(TK+) strain of Varicella zoster virus (YS) in HeLa cell culture. The class given is functional, cell-based. The settings on record: Homo sapiens. In short, it runs like this:
as §2

Assay [11] concerns HeLa. The assay is described as follows: Ability to inhibit cytopathogenicity of herpes simplex type 2 virus (G) in HeLa cell culture. The settings on record: Homo sapiens. (Cytopathic effects are the visible damage that an infection or toxin causes in cultured cells.)

A word on the IC50: it is the concentration needed to halve the response being measured. What is called Ki is the dissociation constant of the complex between target and ligand, obtained from inhibition or displacement. As for `COC1=C(OC)C(O)(CCn2cnc3c(N)ncnc32)OC1=O` (stereo not given), the IC50 is > 120 µM in [1]; 157 µM in assay [3] (Homo sapiens, HeLa); > 120 µM in [4]; > 120 µM in [5]; > 128 µM in assay [6]; > 120 µM in assay [7]. Also, the IC50 in [8] was > 128 µM; in assay [9], > 120 µM; in [10] it was > 128 µM. Also, the Ki in [2] was > 800 µM.

Take `COC1=C(OC)/C(=C/Cn2cnc3c(Cl)ncnc32)OC1=O`: the IC50 in assay [1] turned out to be 4.52 µM; in [3] (Homo sapiens, HeLa) it was 23.4 µM; in assay [4], 5.97 µM; in assay [5], 16.9 µM; in assay [6], 10.9 µM; in [7], 4.71 µM. Also, the IC50 in [8] was 1.62 µM; in assay [9] it was 8.12 µM; in assay [10] it was 5.92 µM.

Consider `COC1=C(OCc2ccc([N+](=O)[O-])cc2)/C(=C\Cn2cnc3c(Cl)ncnc32)OC1=O`, for which the IC50 is 5.81 µM in assay [1]; 19.3 µM in assay [3] (Homo sapiens, HeLa); 7.35 µM in assay [4]; 15.4 µM in assay [5]; 9.83 µM in assay [6]; 3.98 µM in assay [7]. The IC50 in assay [8] is 1.03 µM; in assay [9], 6.49 µM; in assay [10], 4.4 µM.

For `COC1=C(OC)/C(=C/Cn2cnc3c(N)ncnc32)OC1=O`, the IC50 in [1] is 93.4 µM; in assay [3] (Homo sapiens, HeLa), 42.4 µM; in assay [4] it was 78.5 µM; in assay [5], > 120 µM; in assay [6] it was 14.5 µM; in assay [7], 84.5 µM. Further, the IC50 in assay [8] was found to be 6.07 µM; in assay [9], 2.67 µM; in assay [10], 12.8 µM. The Ki in assay [2] was 316 µM.

On to `COC1=C(OCc2ccc([N+](=O)[O-])cc2)C(=O)O/C1=C/Cn1cnc2c(Cl)ncnc21`, for which the IC50 worked out at 6.03 µM in assay [1]; 20.2 µM in [3] (Homo sapiens, HeLa); 6.16 µM in [4]; 14.2 µM in assay [5]; 7.24 µM in assay [6]; 5.04 µM in assay [7]. The IC50 in [8] worked out at 0.89 µM; in [9], 7.42 µM; in assay [10], 6.32 µM.

As for `COC1=C(OC)/C(=C/C(n2cnc3c(Cl)ncnc32)P(=O)(OC)OC)OC1=O` (stereo not given), the IC50 in [1] was 16.2 µM; in assay [3] (Homo sapiens, HeLa), 28.1 µM; in assay [4], 12.5 µM; in [5] it was 90.1 µM; in assay [6] it was 13.2 µM; in [7], 96 µM. In addition, the IC50 in [8] came to 5.03 µM; in assay [9], 14.3 µM; in [10], 10.2 µM.

With `O=C1O/C(=C/Cn2cnc3c(Cl)ncnc32)C(OCc2ccc([N+](=O)[O-])cc2)=C1OCc1ccc([N+](=O)[O-])cc1`, the IC50 is > 120 µM in assay [1]; 17 µM in assay [3] (Homo sapiens, HeLa); > 120 µM in assay [4]; > 120 µM in [5]; 28.4 µM in assay [6]; > 120 µM in assay [7]. The IC50 in assay [8] was 34.7 µM; in assay [9], > 120 µM; in [10], 37.5 µM.

Take `COC1=C(OC)C(O)(CCn2cnc3c(Cl)ncnc32)OC1=O` (racemic): the IC50 is > 120 µM in assay [1]; 149 µM in assay [3] (Homo sapiens, HeLa); > 120 µM in assay [4]; > 120 µM in assay [5]; > 128 µM in [6]; > 120 µM in assay [7]. Besides, the IC50 in [8] was > 128 µM; in assay [9] it was > 120 µM; in assay [10], > 128 µM.

Regarding `COC1=C(OC)C(O)(CCn2cnc3c(Cl)ncnc32)OC1=O` (stereo in doubt; (-)-4), the IC50 in assay [3] (hela) was 132 µM.

Consider `Nc1nc2c(ncn2COCCO)c(=O)[nH]1` [ACYCLOVIR], for which the IC50 was found to be 0.19 µM in assay [11]; 254 µM in assay [3] (Homo sapiens, HeLa); 0.11 µM in assay [6]; 26.4 µM in assay [8]; 8.71 µM in assay [10].

On to `Nc1ccn([C@@H]2O[C@H](CO)[C@@H](O)[C@@H]2O)c(=O)n1` [CYTARABINE], for which the half-inhibitory concentration (IC50) in assay [1] is 0.17 µM; in [4], 0.65 µM; in assay [5], 1.03 µM; in assay [7], 0.78 µM; in [9] it was 0.14 µM.
